Experimental findings from ChEMBL document CHEMBL1121551, “Amino acid and dipeptide derivatives of daunorubicin. 2. Cellular pharmacology and antitumor activity on L1210 leukemic cells in vitro and in vivo” (1980) are described below.

Experiment [1] relates to Mus musculus. Kind of experiment: Chemotherapeutic activity was evaluated by measuring percent change in weight on day 8 at 12(mg/kg)/day, sc. It counts as functional.
Experiment [2] has as its system Mus musculus. Kind of experiment: Chemotherapeutic activity was evaluated by measuring percent change in weight on day 8 at 11 mg/kg/day, iv. The experiment is classed as functional. In short, it runs like this:
(§1)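 Female DBA2 mice were inoculated iv on day 0 with 10^4 L1210 leukemic cells. Drugs were given iv on days 1 and 2 at the stated daily dose. Percent body weight change was recorded on day 8, and weight loss served as the index of general toxicity.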

Experiment [3] concerns Mus musculus. Nature of the experiment: Percent increase in life span of female DBA2 mice subcutaneously inoculated with L1210 leukemia at 11 mg/kg/day, iv.
Experiment [4] relates to Mus musculus. Nature of the experiment: Chemotherapeutic activity was evaluated by measuring percent change in weight on day 8 at 11 mg/kg/day, sc. The experiment is classed as functional. The gist of the method:
(§2)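 Drugs were given iv on days 1 and 2 at the stated daily dose. Average tumor diameter was estimated daily with calipers, and body weight change was recorded on day 8. Results from several experiments are given as mean ± SD.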

For experiment [5], the system named is Mus musculus. Kind of experiment: Chemotherapeutic activity was evaluated by measuring number of survivors on day 30 / total number of mice at 12(mg/kg)/day, sc; 3/36. The experiment is classed as functional.
Experiment [6] concerns Mus musculus. Kind of experiment: Chemotherapeutic activity was evaluated by measuring the percent increase in life span of female DBA2 mice intravenously inoculated with L1210 leukemia at 11 mg/kg/day, iv. The experiment is classed as functional. In short, it runs like this: (§3)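 Female DBA2 mice given 10^4 L1210 cells iv on day 0; cells harvested from a 6- to 8-day-old ascitic L1210 form. Drug given iv on days 1 and 2 at the stated daily dose. Read-outs are % increase in life span and the number of mice alive on day 30 over the total.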

For experiment [7], the system named is Mus musculus. Nature of the experiment: Chemotherapeutic activity was evaluated by measuring the percent increase in life span of female DBA2 mice subcutaneously inoculated with L1210 leukemia at 12(mg/kg)/day, sc. The experiment is classed as functional.
Experiment [8] relates to Mus musculus. Kind of experiment: Chemotherapeutic activity was evaluated by measuring mean tumor diameter on day 8 at 10 mg/kg/day, iv.
Experiment [9] concerns Mus musculus. Nature of the experiment: Chemotherapeutic activity was evaluated by measuring the percent increase in life span of female DBA2 mice intravenously inoculated with L1210 leukemia at 12(mg/kg)/day, iv. It counts as functional. In short, it runs like this: as §3
Experiment [10] has as its system Mus musculus. Nature of the experiment: Chemotherapeutic activity was evaluated by measuring number of survivors on day 30 / total number of mice at 11 mg/kg/day, sc; 3/37. It counts as functional.
Experiment [11] deals with Mus musculus. Nature of the experiment: Chemotherapeutic activity was evaluated by measuring mean tumor diameter on day 12 at 12(mg/kg)/day, sc. It counts as functional.
The test system of experiment [12] is Mus musculus. Nature of the experiment: Chemotherapeutic activity was evaluated by measuring the percent increase in life span of female DBA2 mice intravenously inoculated with L1210 leukemia at 10 mg/kg/day, iv. The experiment is classed as functional. The gist of the method: as §3
Experiment [13] concerns Mus musculus. Kind of experiment: Chemotherapeutic activity was evaluated by measuring mean tumor diameter on day 12 at 11 mg/kg/day, iv.
For experiment [14], the system named is Mus musculus. Nature of the experiment: Chemotherapeutic activity was evaluated by measuring percent change in weight on day 8 at 10 mg/kg/day, sc. It counts as functional. In short, it runs like this:
as §2

Experiment [15] concerns Mus musculus. Kind of experiment: Chemotherapeutic activity was evaluated by measuring number of survivors on day 30 / total number of mice at 12(mg/kg)/day, iv; 6/34. It counts as functional. The gist of the method:
as §3

For experiment [16], the system named is Mus musculus. Kind of experiment: Chemotherapeutic activity was evaluated by measuring number of survivors on day 30 / total number of mice at 10 mg/kg/day, iv; 0/18. The experiment is classed as functional. The gist of the method: as §3
In experiment [17] the test system is Mus musculus. Kind of experiment: Chemotherapeutic activity was evaluated by measuring mean tumor diameter on day 8 at 11 mg/kg/day, iv.
Experiment [18] deals with Mus musculus. Nature of the experiment: Chemotherapeutic activity was evaluated by measuring percent change in weight on day 8 at 10 mg/kg/day, iv. It counts as functional. In short, it runs like this:
as §1

Experiment [19] deals with Mus musculus. Kind of experiment: Chemotherapeutic activity was evaluated by measuring number of survivors on day 30 / total number of mice at 11 mg/kg/day, iv; 0/37. It counts as functional. In short, it runs like this:
as §3

For experiment [20], the system named is Mus musculus. Kind of experiment: Percent increase in life span of female DBA2 mice subcutaneously inoculated with L1210 leukemia at 10 mg/kg/day, iv.
For experiment [21], the system named is Mus musculus. Kind of experiment: Chemotherapeutic activity was evaluated by measuring percent change in weight on day 8 at 12(mg/kg)/day, iv. It counts as functional. In short, it runs like this:
as §1

The test system of experiment [22] is Mus musculus. Kind of experiment: Chemotherapeutic activity was evaluated by measuring number of survivors on day 30 / total number of mice at 10 mg/kg/day, sc; 0/58. It counts as functional.
In experiment [23] the test system is Mus musculus. Kind of experiment: Chemotherapeutic activity was evaluated by measuring mean tumor diameter on day 12 at 10 mg/kg/day, iv.
The test system of experiment [24] is Mus musculus. Nature of the experiment: Chemotherapeutic activity was evaluated by measuring mean tumor diameter on day 8 at 66 mg/kg/day, iv.
Experiment [25] deals with Mus musculus. Nature of the experiment: Percent increase in life span of female DBA2 mice subcutaneously inoculated with L1210 leukemia at 66 mg/kg/day, iv.
Experiment [26] has as its system Mus musculus. Kind of experiment: Chemotherapeutic activity was evaluated by measuring percent change in weight on day 8 at 66 mg/kg/day, sc. It counts as functional. In short, it runs like this: as §2
The test system of experiment [27] is Mus musculus. Kind of experiment: Chemotherapeutic activity was evaluated by measuring percent change in weight on day 8 at 50(mg/kg)/day, iv. It counts as functional. The gist of the method: as §1
Experiment [28] relates to Mus musculus. Nature of the experiment: Percent increase in life span of female DBA2 mice subcutaneously inoculated with L1210 leukemia at 60 mg/kg/day, iv.
Experiment [29] concerns Mus musculus. Nature of the experiment: Chemotherapeutic activity was evaluated by measuring percent change in weight on day 8 at 60 mg/kg/day, sc. The experiment is classed as functional. In short, it runs like this: as §2
Experiment [30] deals with Mus musculus. Kind of experiment: Chemotherapeutic activity was evaluated by measuring number of survivors on day 30 / total number of mice at 66 mg/kg/day, sc; 0/9. The experiment is classed as functional.
Experiment [31] concerns Mus musculus. Kind of experiment: Chemotherapeutic activity was evaluated by measuring the percent increase in life span of female DBA2 mice intravenously inoculated with L1210 leukemia at 50(mg/kg)/day, iv. It counts as functional. In short, it runs like this:
as §3

Experiment [32] has as its system Mus musculus. Nature of the experiment: Chemotherapeutic activity was evaluated by measuring mean tumor diameter on day 8 at 60 mg/kg/day, iv.
For experiment [33], the system named is Mus musculus. Nature of the experiment: Chemotherapeutic activity was evaluated by measuring number of survivors on day 30 / total number of mice at 50(mg/kg)/day, iv; 0/7. The experiment is classed as functional. In short, it runs like this:
as §3

For experiment [34], the system named is Mus musculus. Nature of the experiment: Chemotherapeutic activity was evaluated by measuring number of survivors on day 30 / total number of mice at 60 mg/kg/day, sc; 0/18. It counts as functional.
The test system of experiment [35] is Mus musculus. Kind of experiment: Chemotherapeutic activity was evaluated by measuring mean tumor diameter on day 12 at 66 mg/kg/day, iv.

`COc1cccc2c1C(=O)c1c(O)c3c(c(O)c1C2=O)C[C@@](O)(C(C)=O)C[C@@H]3O[C@H]1C[C@H](N)[C@H](O)[C@H](C)O1` [DAUNORUBICIN]: the Weight change is on record as -6.3% in the experiment with Mus musculus [1]; -3.2% in the experiment with Mus musculus [2]; -5.9% with Mus musculus [4]; -4.3% in the experiment on Mus musculus [14]; -1.1% in the experiment with Mus musculus [18]; -8.4% with Mus musculus [21]. For the same molecule, the Increase in life-span in the experiment with Mus musculus [3] came to 67%; in the experiment with Mus musculus [6], 66%; in the experiment on Mus musculus [7] it was 83%; in the experiment with Mus musculus [9], 123%; with Mus musculus [12], 42%; in the experiment on Mus musculus [20] it was 65%. Further, the Survivors was 3 with Mus musculus [5]; 3 in the experiment on Mus musculus [10]; 6 in the experiment with Mus musculus [15]; 0 in the experiment on Mus musculus [16]; 0 in the experiment on Mus musculus [19]; 0 with Mus musculus [22]. Moreover, the Diameter with Mus musculus [8] is 0.3 mm; with Mus musculus [11], 2 mm; with Mus musculus [13] it was 2.9 mm; in the experiment with Mus musculus [17], 0.4 mm; in the experiment on Mus musculus [23] it was 4.1 mm.

Consider `COc1cccc2c1C(=O)c1c(O)c3c(c(O)c1C2=O)C[C@@](O)(C(C)=O)C[C@@H]3O[C@H]1C[C@H](NC(=O)[C@H](C)N)[C@H](O)[C@H](C)O1`, for which the Diameter with Mus musculus [24] was 0 mm; with Mus musculus [32], 1.3 mm; in the experiment with Mus musculus [35], 4.2 mm. For the same molecule, the Increase in life-span in the experiment with Mus musculus [25] is listed as 61%; with Mus musculus [28], 37%; in the experiment on Mus musculus [31] it was 14%. For the same molecule, the results for the Weight change in the experiment on Mus musculus [26], in the experiment with Mus musculus [27] and in the experiment with Mus musculus [29] were -8.5%, -4.4% and -5.9%, respectively. Besides, the Survivors in the experiment with Mus musculus [30], in the experiment on Mus musculus [33] and in the experiment with Mus musculus [34] was 0 each time.
